Test results: ChEMBL document CHEMBL1145249, “A potent and selective nonpeptide antagonist of the melanocortin-4 receptor induces food intake in satiated mice” (Bioorg Med Chem Lett, 2005)

How the values were obtained:
[1] = target: T1, Melanocortin receptor 4 (Homo sapiens, UniProt P32245); assay: Binding affinity for melanocortin-4 receptor transfected in HEK 293 cells using [125I]NDP-MSH as radioligand; assay type: cell-based, HEK293
[2] = target: Melanocortin receptor 3 (Homo sapiens, UniProt P41968); assay: Binding affinity for melanocortin-3 receptor transfected in HEK 293 cells using [125I]NDP-MSH as radioligand; assay type: cell-based, HEK293
Sequence of Melanocortin receptor 3 (P41968 whole entry): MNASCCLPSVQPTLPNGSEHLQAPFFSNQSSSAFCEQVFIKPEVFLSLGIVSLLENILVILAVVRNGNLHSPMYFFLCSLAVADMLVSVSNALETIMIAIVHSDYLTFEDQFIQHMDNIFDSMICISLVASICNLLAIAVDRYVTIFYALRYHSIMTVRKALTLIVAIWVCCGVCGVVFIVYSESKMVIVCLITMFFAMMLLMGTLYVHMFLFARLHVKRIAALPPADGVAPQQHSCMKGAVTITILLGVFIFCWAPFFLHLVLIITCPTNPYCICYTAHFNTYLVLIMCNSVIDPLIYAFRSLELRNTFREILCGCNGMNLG
In short: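 Competition binding at human MC3 or MC4 receptor stably transfected into HEK293 cells, displacing [125I]-NDP-MSH radioligand; Ki reported; values averaged from three or more independent measurements.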

[3] = target: T1, Melanocortin receptor 4; assay: Intrinsic activity towards human alpha-MSH stimulated cAMP level in HEK293 cells by 10 uM compound
[4] = target: Melanocortin receptor 5 (Homo sapiens, UniProt P33032); assay: Binding affinity at melanocortin-5 receptor stably transfected in HEK 293 cells using [125I]NDP-MSH as radiolabeled; assay type: cell-based, HEK293
Sequence of Melanocortin receptor 5 (P33032 whole entry): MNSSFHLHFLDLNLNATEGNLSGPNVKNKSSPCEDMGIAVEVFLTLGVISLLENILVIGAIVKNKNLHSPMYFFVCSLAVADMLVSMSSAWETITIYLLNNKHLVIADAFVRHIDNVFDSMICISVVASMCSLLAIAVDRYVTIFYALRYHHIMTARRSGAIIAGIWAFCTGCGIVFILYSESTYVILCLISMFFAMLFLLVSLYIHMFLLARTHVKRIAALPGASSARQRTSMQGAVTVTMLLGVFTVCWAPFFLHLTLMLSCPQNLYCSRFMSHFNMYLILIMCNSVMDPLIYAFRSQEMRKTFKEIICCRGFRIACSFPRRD
In short: (§1)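 Competition binding at human MC1 or MC5 receptor stably expressed in HEK293 cells, with [125I]-NDP-MSH as the displaced radioligand; Ki determined.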

[5] = target: T2, Melanocyte-stimulating hormone receptor (Homo sapiens, UniProt Q01726); assay: Percent inhibition of human melanocortin 1 receptor at 10 uM concentration
Target sequence in this assay (Q01726 whole entry, looked up): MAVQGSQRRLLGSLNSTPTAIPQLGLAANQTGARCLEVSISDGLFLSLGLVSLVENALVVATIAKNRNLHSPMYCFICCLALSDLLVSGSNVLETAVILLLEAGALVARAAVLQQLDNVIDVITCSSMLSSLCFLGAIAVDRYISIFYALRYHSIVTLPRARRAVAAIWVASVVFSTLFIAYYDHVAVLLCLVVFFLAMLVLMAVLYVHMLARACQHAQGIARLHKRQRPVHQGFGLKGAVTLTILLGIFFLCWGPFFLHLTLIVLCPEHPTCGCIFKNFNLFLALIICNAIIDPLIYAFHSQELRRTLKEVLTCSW

[6] = target: T1, Melanocortin receptor 4; assay: Intrinsic activity towards human alpha-MSH stimulated cAMP level in HEK293 cells
[7] = target: T2, Melanocyte-stimulating hormone receptor; assay: Binding affinity at melanocortin-1 receptor stably transfected in HEK 293 cells using [125I]NDP-MSH as radiolabeled; assay type: cell-based, HEK293; in short: as §1
Target sequence in this assay (Q01726 whole entry): as the sequence (Q01726 whole entry, looked up) above

T1 sequence (P32245 whole entry): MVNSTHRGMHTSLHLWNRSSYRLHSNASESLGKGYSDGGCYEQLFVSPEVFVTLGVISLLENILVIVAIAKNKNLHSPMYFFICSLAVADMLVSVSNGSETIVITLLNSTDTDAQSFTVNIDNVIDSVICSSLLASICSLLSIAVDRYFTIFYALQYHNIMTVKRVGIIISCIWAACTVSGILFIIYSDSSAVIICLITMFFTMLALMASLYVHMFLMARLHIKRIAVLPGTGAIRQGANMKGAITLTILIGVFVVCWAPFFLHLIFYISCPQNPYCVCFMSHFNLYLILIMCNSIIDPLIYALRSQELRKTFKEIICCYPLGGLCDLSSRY

Ki [1]	Ki [2]	Structure (SMILES)	other results
3600 nM	–	O=C(N[C@H](Cc1cnc[nH]1)C(=O)N1CCN(c2ccccc2CNCCc2cccs2)CC1)OCc1ccccc1	–
2.8 nM	830 nM	COC(=O)CCC(=O)N[C@H](Cc1ccc(Cl)cc1Cl)C(=O)N1CCN(c2ccccc2CNCCc2cccs2)CC1	–
23 nM	–	CC(C)CN[C@H](Cc1ccc(Cl)cc1Cl)C(=O)N1CCN(c2ccccc2CNCCc2cccs2)CC1	IA [3]: < 3%
2.9 nM	390 nM	O=C(NCCO)N[C@H](Cc1ccc(Cl)cc1Cl)C(=O)N1CCN(c2ccccc2CNCCc2cccs2)CC1	Ki [4]: 350 nM; inhibition [5]: 8%
–	–	O=C(N[C@H](Cc1ccc(Cl)cc1)C(=O)N1CCN(c2ccccc2CNCCc2cccs2)CC1)C1CCCNC1 (some centres not stated)	IA [6]: 12%
4.6 nM	800 nM	CCOC(=O)N[C@H](Cc1ccc(Cl)cc1Cl)C(=O)N1CCN(c2ccccc2CNCCc2cccs2)CC1	–
18 nM	–	O=C([C@@H](Cc1ccc(Cl)cc1Cl)NCC1CC1)N1CCN(c2ccccc2CNCCc2cccs2)CC1	IA [3]: < 3%
2.4 nM	1000 nM	CC(C)(C)NC(=O)N[C@H](Cc1ccc(Cl)cc1Cl)C(=O)N1CCN(c2ccccc2CNCCc2cccs2)CC1	–
420 nM	–	O=C(N[C@H](Cc1cccc2ccccc12)C(=O)N1CCN(c2ccccc2CNCCc2cccs2)CC1)OCc1ccccc1	–
31 nM	–	O=C([C@@H](Cc1ccc(Cl)cc1Cl)NCc1ccccc1)N1CCN(c2ccccc2CNCCc2cccs2)CC1	IA [3]: < 3%
4.5 nM	1300 nM	CC(C)OC(=O)N[C@H](Cc1ccc(Cl)cc1Cl)C(=O)N1CCN(c2ccccc2CNCCc2cccs2)CC1	Ki [4]: 680 nM; inhibition [5]: 9%
1.4 nM	450 nM	CC(C)NC(=O)N[C@H](Cc1ccc(Cl)cc1Cl)C(=O)N1CCN(c2ccccc2CNCCc2cccs2)CC1	–
2 nM	950 nM	NCCCC(=O)N[C@H](Cc1ccc(Cl)cc1Cl)C(=O)N1CCN(c2ccccc2CNCCc2cccs2)CC1	–
2300 nM	–	O=C(N[C@H](Cc1c[nH]c2ccccc12)C(=O)N1CCN(c2ccccc2CNCCc2cccs2)CC1)OCc1ccccc1	–
1.3 nM	580 nM	O=C(NC1CCCC1)N[C@H](Cc1ccc(Cl)cc1Cl)C(=O)N1CCN(c2ccccc2CNCCc2cccs2)CC1	–
1.5 nM	670 nM	O=C(N[C@H](Cc1ccc(Cl)cc1Cl)C(=O)N1CCN(c2ccccc2CNCCc2cccs2)CC1)N1CCCC1	Ki [4]: 160 nM; Ki [7]: 6900 nM
7.9 nM	–	COc1ccc2ccccc2c1CCCCN1CCN(CC(c2ccc(F)cc2)N2CCN(C(C)C)CC2)CC1 (configuration not stated)	–
–	–	NCCC(=O)N[C@H](Cc1ccc(Cl)cc1Cl)C(=O)N1CCN(c2ccccc2CNCCc2cccs2)CC1	IA [6]: < 3%

Ki [1]	Ki [2]	Structure (SMILES)	other results
2 nM	560 nM	CN(C)C(=O)N[C@H](Cc1ccc(Cl)cc1Cl)C(=O)N1CCN(c2ccccc2CNCCc2cccs2)CC1	Ki [4]: 350 nM; Ki [7]: 6800 nM
5 nM	810 nM	COC(=O)N[C@H](Cc1ccc(Cl)cc1Cl)C(=O)N1CCN(c2ccccc2CNCCc2cccs2)CC1	–
3.1 nM	1600 nM	O=C(N[C@H](Cc1ccc(Cl)cc1Cl)C(=O)N1CCN(c2ccccc2CNCCc2cccs2)CC1)c1ccccc1	–
2.1 nM	860 nM	O=C(NC1CC1)N[C@H](Cc1ccc(Cl)cc1Cl)C(=O)N1CCN(c2ccccc2CNCCc2cccs2)CC1	–
> 10000 nM	–	O=C(N[C@H](Cc1cscn1)C(=O)N1CCN(c2ccccc2CNCCc2cccs2)CC1)OCc1ccccc1	–
1100 nM	–	O=C(N[C@H](Cc1csc2ccccc12)C(=O)N1CCN(c2ccccc2CNCCc2cccs2)CC1)OCc1ccccc1	–
23 nM	–	O=C(N[C@H](Cc1ccc(Cl)cc1Cl)C(=O)N1CCN(c2ccccc2CNCCc2cccs2)CC1)OCc1ccccc1	–
5 nM	–	O=C(NCc1ccccc1F)N[C@H](Cc1ccc(Cl)cc1Cl)C(=O)N1CCN(c2ccccc2CNCCc2cccs2)CC1	–
–	–	NCCC(=O)N[C@H](Cc1ccc(Cl)cc1)C(=O)N1CCN(c2ccccc2CNCCc2cccs2)CC1	IA [6]: 14%
16 nM	–	O=C([C@@H](Cc1ccc(Cl)cc1Cl)NCc1nccs1)N1CCN(c2ccccc2CNCCc2cccs2)CC1	IA [3]: < 3%
14 nM	–	CS(=O)(=O)N[C@H](Cc1ccc(Cl)cc1Cl)C(=O)N1CCN(c2ccccc2CNCCc2cccs2)CC1	IA [3]: < 3%
94 nM	–	N[C@H](Cc1ccc(Cl)cc1Cl)C(=O)N1CCN(c2ccccc2CNCCc2cccs2)CC1	IA [3]: < 3%
18 nM	–	NCCN[C@H](Cc1ccc(Cl)cc1Cl)C(=O)N1CCN(c2ccccc2CNCCc2cccs2)CC1	IA [3]: < 3%
1.7 nM	790 nM	CCNC(=O)N[C@H](Cc1ccc(Cl)cc1Cl)C(=O)N1CCN(c2ccccc2CNCCc2cccs2)CC1	Ki [4]: 300 nM; inhibition [5]: 18%
2.4 nM	570 nM	CC(=O)N[C@H](Cc1ccc(Cl)cc1Cl)C(=O)N1CCN(c2ccccc2CNCCc2cccs2)CC1	Ki [4]: 730 nM; inhibition [5]: 31%
3.2 nM	790 nM	O=C(N[C@H](Cc1ccc(Cl)cc1Cl)C(=O)N1CCN(c2ccccc2CNCCc2cccs2)CC1)OCCF	Ki [4]: 560 nM; Ki [7]: 1000 nM
5700 nM	–	O=C(N[C@H](Cc1ccc(O)cc1)C(=O)N1CCN(c2ccccc2CNCCc2cccs2)CC1)OCc1ccccc1	–
